Assay results as given in PMC9063559 (RSC Advances, 2019).
pIC50: −log10 of the molar value. Each block holds one molecule with its values, some of them ahead of it.

Legend:
Assay type in all cases: cell-based
[1] = tested on: Plasmodium falciparum (NF54 strain); test: in vitro antiplasmodial activity, chloroquine-sensitive NF54 strain; details: NF54, read-out: IC50 P. falciparum (NF54 strain)
Procedure, shortened: (§1)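 Test compounds were run in vitro in parallel against P. falciparum NF54 and K1, T. cruzi Tulahuen C4 amastigotes, T. b. rhodesiense STIB 900 trypomastigotes, L. donovani MHOM-ET-67/L82 amastigotes and rat L6 skeletal myoblasts. Each IC50 is the mean of two independent assays, with individual values within a factor of 2. Selectivity index = L6 IC50 ÷ P. falciparum IC50 for the respective strain.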

[2] = tested on: Trypanosoma brucei rhodesiense (STIB 900 strain, trypomastigotes); test: in vitro activity against Trypanosoma brucei rhodesiense; details: RHODESIENSE|STIB900, read-out: IC50 T. brucei rhodesiense
Procedure, shortened: as §1

[3] = cytotoxicity against mammalian host cells; details: rat, rat skeletal myoblast L6 cells
Procedure, shortened: as §1

[4] = tested on: Leishmania donovani (MHOM-ET-67/L82, amastigotes); test: in vitro activity against Leishmania donovani; details: read-out: IC50 L. donovani
Procedure, shortened: as §1

SMILES: C[C@@H]1CC[C@H]2[C@@H](C)C(=O)O[C@@H]3O[C@@]4(C)CC[C@@H]1[C@]32OO4 [Artemisinin]
- pIC50 [1]: 7.68

SMILES: Nc1nc(N)nc(Nc2ccc([As]3SCC(CO)S3)cc2)n1 (stereo not shown) [Melarsoprol]
- pIC50 [2]: 7.52

SMILES: COc1cc([C@@H]2c3cc4c(cc3[C@H](O)[C@H]3COC(=O)[C@H]23)OCO4)cc(OC)c1OC [Podophyllotoxin]
- pIC50 [3]: 8.02

- pIC50 [4]: 5.97
SMILES: CCCCCCCCCCCCCCCCOP(=O)([O-])OCC[N+](C)(C)C [Miltefosine]
